Calls of active or inactive are those of the source. The rule behind the calls is not given here.
Experiments:
Tubulin (Homo sapiens) = Tubulin (Homo sapiens) (UniProt P68371+Q9H4B7+P0DPH7+P68366+Q13509+Q71U36+P04350+Q3ZCM7+P07437+P68363+Q9BQE3+Q6PEY2+Q13885+Q9BVA1+Q9BUF5); assay: Inhibition of tubulin polymerization in human MCF7 cells assessed as induction of microtubules bundles formation at 1 uM incubated for 16 hrs by FITC-DAPI staining based confocal microscopic analysis; assay type: cell-based
[1] = Half life of the compound in pH 4 after 3 to 24 hrs by HPLC; assay type: physicochemical
How it was run: (§1)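 10 mg compound was dissolved in 10 ml mobile phase as stock. 200 µL stock was diluted into 9.8 mL phosphate buffer (pH 4, 7.4 or 9, British Pharmacopeia 2010) and injected immediately. Samples were analysed at t=0, then every 3 h to 24 h, by reverse-phase C8 HPLC: acetonitrile:water 50:50, 1 ml/min, 254 nm detection. Half-life was derived from these runs.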

[2] = Half life of the compound in pH 7.4 after 3 to 24 hrs by HPLC; assay type: physicochemical; how it was run: as §1
[3] = Half life of the compound in pH 9 after 3 to 24 hrs by HPLC; assay type: physicochemical; how it was run: as §1
MCF7 [4] = assay: Antiproliferative activity against human MCF7 cells assessed as cell viability pre-incubated for 24 hrs with CO2 followed by compound addition after 72 hrs by MTT assay; assay type: functional, cell-based
How it was run: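 MCF-7 grown in Eagle's MEM with 10% FBS, 2 mM L-glutamine, penicillin/streptomycin and 1% non-essential amino acids. Cells seeded at 2.5 x 10⁴ cells/mL, 24 h at 37 °C, then dosed from ethanol stocks over 1 nM–100 µM (vehicle 1% v/v ethanol) for 72 h. MTT at 1 mg/mL final, 2 h in the dark, DMSO solubilisation. Viability set against untreated controls; IC50 is the mean of three experiments in triplicate.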

MCF7 [5] = assay: Cytotoxicity against human MCF7 cells assessed as induction of cell death at 10 uM after 72 hrs by LDH assay; assay type: cell-based; settings: mcf7, 72 h
How it was run: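 Cell death in MCF-7 measured by LDH release. Seeding and dosing as for the MTT assay; after 72 h, lysis solution added to blank wells for 1 h to give 100% death. Supernatant mixed with substrate (INT to formazan) for 30 min at rt in the dark, then stopped and read at 490 nm. Percentage cell death reported at 10 μM; assays in triplicate.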

Tubulin (Sus scrofa) = Tubulin (Sus scrofa) (UniProt P02554+P02550); assay: Inhibition of porcine tubulin polymerization assessed as inhibition of tubulin assembly Vmax rate at 10 uM by spectrophotometric analysis; assay type: protein assay
How it was run: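 Tubulin polymerisation kit (>97% pure porcine tubulin, OD-based). Tubulin plus GTP at 37 °C with test agent at 10 μM final; 1% v/v ethanol as vehicle. A340 read every 30 s for 60 min at 37 °C. Fold change in Vmax calculated relative to vehicle; mean of three separate experiments.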

MCF7 [6] = assay: Induction of apoptosis in human MCF7 cells assessed as accumulation at sub-G0/G1 level at 100 nM after 72 hrs by propidium iodide staining based flow cytometric analysis (reference value: 4%); assay type: functional
[7] = Antiproliferative activity against human MDA-MB-321 cells assessed as cell viability after 72 hrs by MTT assay; assay type: functional, cell-based
How it was run: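 MDA-MB-231 cells kept in DMEM with 10% FBS, 2 mM L-glutamine and penicillin/streptomycin. Seeded at 2.5 x 10⁴ cells/mL, 24 h at 37 °C, then exposed for 72 h to 1 nM–100 µM from ethanol stocks (1% v/v ethanol vehicle). MTT added at 1 mg/mL final for 2 h in the dark, DMSO solubilisation, absorbance read, viability relative to untreated controls.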

MCF7 [8] = assay: Induction of cell cycle arrest in human MCF7 cells assessed as accumulation at G2/M phase at 50 nM after 24 hrs by propidium iodide staining based flow cytometric analysis (reference value: 25%); assay type: functional
MCF7 [9] = assay: Inhibition of tubulin polymerization in human MCF7 cells assessed as loss of microtubules formation at 100 nM incubated for 16 hrs by FITC-DAPI staining based confocal microscopic analysis; assay type: functional, cell-based
How it was run: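 MCF-7 seeded at 1×10^5 cells/ml on chamber glass slides and treated 16 h with paclitaxel (1 μM), test agent (100 nM) or vehicle (1% v/v ethanol). Fixed 20 min in 4% paraformaldehyde, permeabilised in 0.5% Triton X-100, blocked in 5% BSA. Stained with anti-α-tubulin–FITC (DM1A, 1:100, 2 h rt) and Alexa Fluor 488, DAPI counterstain. Imaged by confocal microscopy; three independent occasions.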

MCF7 [10] = assay: Binding affinity to beta-Tubulin in human MCF7 cells assessed as inhibition of protein-EBI adduct formation at Cys239 and Cys354 at 10 uM pre-incubated for 2 hrs followed by EBI addition after 1.5 hrs by Western blot analysis; assay type: cell-based
How it was run: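 MCF-7 seeded at 5×10^4 cells/well and incubated overnight. Treated 2 h with test agent at 10 μM or with vehicle (0.1% v/v ethanol), then with N,N'-ethylene-bis(iodoacetamide) for a further 1.5 h. Cells washed in ice-cold PBS and lysed in Laemmli buffer. SDS-PAGE, PVDF transfer and β-tubulin immunoblot to detect the faster-migrating β-tubulin–EBI adduct. Three independent experiments.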

MCF7 [11] = assay: Induction of cell cycle arrest in human MCF7 cells assessed as accumulation at G2/M phase at 50 nM after 48 hrs by propidium iodide staining based flow cytometric analysis (reference value: 25%); assay type: functional
MCF7 [12] = assay: Induction of apoptosis in human MCF7 cells assessed as accumulation at sub-G0/G1 level at 50 nM after 72 hrs by propidium iodide staining based flow cytometric analysis (reference value: 4%); assay type: functional
MCF7 [13] = assay: Antiproliferative activity against human MCF7 cells by SRB assay; assay type: functional
How it was run: (§2)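 NCI panel of 56 cell lines (MCF-7 included), run after an initial single-dose 10 μM screen. Five-dose testing used a sulphorhodamine B protein-staining read-out. GI50 (50% growth inhibition) and LC50 (50% lethal concentration) were derived for each line, and a mean GI50 was taken across the panel.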

[14] = Antiproliferative activity against human NCI60 cells by SRB assay; assay type: functional; how it was run: as §2
[15] = Toxicity in ip dosed athymic nude mouse; assay type: organism-based; settings: in vivo
[16] = Antitumor activity against human UACC62 cells xenografted in athymic nude mouse assessed as reduction in tumor cell growth at 37.5 mg/kg, ip by hollow fiber assay; assay type: functional; settings: UACC-62, ip, read-out: TGI

Tubulin (Sus scrofa), sequence (P02550 whole entry, looked up): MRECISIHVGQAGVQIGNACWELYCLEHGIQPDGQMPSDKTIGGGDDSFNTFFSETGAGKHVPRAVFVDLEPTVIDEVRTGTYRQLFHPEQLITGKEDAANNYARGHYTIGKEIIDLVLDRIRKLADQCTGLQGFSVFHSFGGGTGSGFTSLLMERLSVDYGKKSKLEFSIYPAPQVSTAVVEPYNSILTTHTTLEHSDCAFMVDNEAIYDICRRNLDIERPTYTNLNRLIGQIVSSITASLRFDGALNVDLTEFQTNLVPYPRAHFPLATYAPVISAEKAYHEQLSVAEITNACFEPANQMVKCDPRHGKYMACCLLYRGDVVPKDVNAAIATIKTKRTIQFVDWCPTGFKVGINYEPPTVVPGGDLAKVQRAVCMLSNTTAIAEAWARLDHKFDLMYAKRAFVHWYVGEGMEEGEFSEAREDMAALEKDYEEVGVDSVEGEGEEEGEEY
Tubulin (Sus scrofa), sequence (P02554 whole entry, looked up): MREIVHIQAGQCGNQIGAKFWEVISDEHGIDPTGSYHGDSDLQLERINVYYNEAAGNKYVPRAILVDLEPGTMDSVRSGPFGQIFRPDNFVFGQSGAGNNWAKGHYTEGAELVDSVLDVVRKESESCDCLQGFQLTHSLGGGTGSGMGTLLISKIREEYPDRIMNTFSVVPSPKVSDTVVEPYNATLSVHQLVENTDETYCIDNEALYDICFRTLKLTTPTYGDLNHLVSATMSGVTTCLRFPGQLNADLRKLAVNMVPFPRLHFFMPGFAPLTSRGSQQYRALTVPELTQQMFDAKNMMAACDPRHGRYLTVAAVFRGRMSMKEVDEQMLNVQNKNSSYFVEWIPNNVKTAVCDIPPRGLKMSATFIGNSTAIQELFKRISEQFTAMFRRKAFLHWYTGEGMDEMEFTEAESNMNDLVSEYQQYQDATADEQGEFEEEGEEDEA

| inhibition (Tubulin (Homo sapiens)) | SMILES | half-life [1] [h] | half-life [2] [h] | half-life [3] [h] | IC50 (MCF7 [4]) [nM] | Activity (MCF7 [5]) [%] | fold change (FC) (Tubulin (Sus scrofa)) | Activity (MCF7 [6]) [%] | IC50 [7] [nM] | Activity (MCF7 [8]) [%] | inhibition (MCF7 [9]) | Activity (MCF7 [10]) | Activity (MCF7 [11]) [%] | Activity (MCF7 [12]) [%] | GI50 (MCF7 [13]) [nM] | GI50 [14] [nM] | MTD [15] [mg/kg] | inhibition in vivo at 37.5 mg/kg [16] [%] |
| --- | --- | --- | --- | --- | --- | --- | --- | --- | --- | --- | --- | --- | --- | --- | --- | --- | --- | --- |
| Active | CC(=O)O[C@H]1C(=O)[C@@]2(C)[C@H]([C@H](OC(=O)c3ccccc3)[C@]3(O)C[C@H](OC(=O)[C@H](O)[C@@H](NC(=O)c4ccccc4)c4ccccc4)C(C)=C1C3(C)C)[C@]1(OC(C)=O)CO[C@@H]1C[C@@H]2O | – | – | – | – | – | – | – | – | – | – | – | – | – | – | – | – | – |
| – | COc1ccc([C@@H]2[C@@H](Oc3ccccc3)C(=O)N2c2cc(OC)c(OC)c(OC)c2)cc1O (relative stereo) | 12 | 8 | 11 | 38 | 29 | 3.2 | 34 | – | – | – | – | – | – | – | – | – | – |
| – | COc1ccc([C@@H]2[C@@H](Oc3ccccc3)C(=O)N2c2cc(OC)c(OC)c(OC)c2)cc1N (relative stereo) | 18 | > 24 | 18 | 13 | 10.2 | 1.8 | – | 15 | 57 | Active | Active | 73 | 35 | < 10 | 22.4 | 100 | 50 |
| – | COc1ccc([C@@H]2[C@H](Oc3ccccc3)C(=O)N2c2cc(OC)c(OC)c(OC)c2)cc1O (relative stereo) | – | – | – | 383 | 2.8 | 1.1 | – | – | – | – | – | – | – | 360 | 1450 | – | – |
| – | COc1ccc(/C=C\c2cc(OC)c(OC)c(OC)c2)cc1O [COMBRETASTATIN A4] | – | – | – | 3.9 | 5.5 | 6 | – | – | – | Active | Active | – | – | – | – | – | – |
